Consider 2 molecules from ChEMBL document CHEMBL3774344, “Role of a Preorganized Scaffold Presenting Four Residues of a GM-3 Lactone Mimetic on Melanoma Progression” (2016).

Assay [1] in a line: Antitumor activity against mouse B16F10 cells xenografted in C57BL/6 mouse assessed as reduction in tumor volume at 400 ug, ip administered on day 0 to 72 followed by tumor implantation on day 69 measured every 2 to 3 days relative to PBS-treated control. Further details: scale not given: the % may be the effect or the level left.
In assay [2] the test system is A-375. In words: Inhibition of cell invasion in human A375 cells at 50 uM after 24 hrs by Boyden invasion assay in presence of 10% serum. The assay is classed as functional. The note with it: A-375, 24 h. The method in brief:
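Cells treated with 50 μM compound, then placed in Boyden chambers (8 μm pores) with Matrigel 3D barrier and allowed to invade toward 10% serum for 24 h. Cells crossing the filter counted. At least three independent experiments; mean and SD.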

In assay [3] the test system is A-375. Kind of assay: Antimigratory activity against human A375 cells at 50 uM after 24 hrs in presence cancer associated fibroblast by 2D-migration assay. Type of assay: functional, cell-based. The method in brief: (§1)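 A375 cells incubated under hypoxia (1% O2) with conditioned medium from CAFs (derived ex vivo from aggressive human melanoma) or HDFs, with or without 50 μM compound. Cells then assayed for 2D migration or invasion through reconstituted Matrigel barrier in Boyden chambers.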

The test system of assay [4] is A-375. In words: Inhibition of cell migration in human A375 cells at 50 uM after 24 hrs by 2D-migration assay in presence of 10% serum. Type of assay: functional. As to conditions: A-375, 24 h. The method in brief:
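Cells treated with 50 μM compound, then allowed to migrate 24 h toward 10% serum chemoattractant. Cells counted in a randomly chosen field per filter. At least three independent experiments; mean and SD.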

Assay [5] concerns A-375. In words: Induction of apoptosis in serum-starved human A375 cells after 24 hrs by AnnexinV/PI-staining based flow cytometric analysis. The assay is classed as functional, cell-based. The method in brief:
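A375 cells serum-starved, detached and held in suspension for 24 h with compound. Apoptotic fraction measured by Annexin V–PI staining. At least three independent experiments; mean and SD.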
For orientation: In flow cytometry, cells or beads pass a laser one at a time.

Assay [6] has as its system A-375. Kind of assay: Inhibition of cell adhesion in human A375 cells at 50 uM measured from 1 to 3 hrs in presence of fibronectin by crystal violet staining based assay. Type of assay: functional. The method in brief:
(§2)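 A375 cells treated with 50 μM compound, then allowed to adhere to fibronectin-coated dishes for varying times up to 4 h, with no-fibronectin comparison. Percentage of adhered cells scored by crystal violet. At least three independent experiments; mean and SD.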

Assay [7] concerns A-375. Kind of assay: Inhibition of cell adhesion in human A375 cells at 50 uM measured after 4 hrs in presence of fibronectin by crystal violet staining based assay. Type of assay: functional. The note with it: A-375, 4 h. The method in brief:
as §2

For assay [8], the system named is A-375. In words: Antiinvasion activity in human A375 cells at 50 uM after 24 hrs in presence of cancer associated fibroblast by Boyden invasion assay. Type of assay: functional, cell-based. The method in brief: as §1

Activity calls are given as the source filed them. The calls are words filed in the database; no cut-off is given here. Some results are limits rather than exact numbers.

Broadly, the inhibition is the percentage by which the read-out fell short of the control. Take `CC(C)=NOCC(=O)NCCCC[C@@H]1NC(=O)[C@H](CCCCNC(=O)CCCCC(=O)NCCCCCCO[C@H]2O[C@H](CO)[C@H](O)C3=C2SC[C@]2(C[C@@H](O)[C@@H](O)[C@@H]([C@H](O)CO)O2)O3)NC(=O)CNC(=O)[C@@H]2CCCN2C(=O)[C@H](CCCCNC(=O)CCCCC(=O)NCCCCCCO[C@@H]2O[C@@H](CO)[C@@H](O)C3=C2SC[C@@]2(C[C@@H](O)[C@@H](O)[C@@H]([C@H](O)CO)O2)O3)NC(=O)[C@H](C)NC(=O)[C@H](CCCCNC(=O)CCCCC(=O)NCCCCCCO[C@H]2O[C@H](CO)[C@H](O)C3=C2SC[C@]2(C[C@H](O)[C@H](O)[C@H]([C@@H](O)CO)O2)O3)NC(=O)CNC(=O)[C@@H]2CCCN2C(=O)[C@H](CCCCNC(=O)CCCCC(=O)NCCCCCCO[C@@H]2O[C@@H](CO)[C@@H](O)C3=C2SC[C@@]2(C[C@H](O)[C@H](O)[C@H]([C@@H](O)CO)O2)O3)NC1=O`: in assay [1], the Activity is greater than 50%. Moreover, the inhibition at 50 µM in assay [2] was 30%; in assay [4], 30%; in assay [6] it was no more than 30%; in assay [7] it was 50%. The outcome in assay [3], in assay [5] and in assay [8] was Active.
`CCCOc1c2cc(CCCn3cc(CCO[C@H]4O[C@H](CO)[C@H](O)C5=C4SC[C@]4(C[C@@H](O)[C@@H](O)[C@@H]([C@@H](O)CO)O4)O5)nn3)cc1Cc1cc(CCCn3cc(CCO[C@H]4O[C@H](CO)[C@H](O)C5=C4SC[C@]4(C[C@@H](O)[C@@H](O)[C@@H]([C@@H](O)CO)O4)O5)nn3)cc(c1OCCC)Cc1cc(CCCn3cc(CCO[C@H]4O[C@H](CO)[C@H](O)C5=C4SC[C@]4(C[C@@H](O)[C@@H](O)[C@@H]([C@@H](O)CO)O4)O5)nn3)cc(c1OCCC)Cc1cc(CCCn3cc(CCO[C@H]4O[C@H](CO)[C@H](O)C5=C4SC[C@]4(C[C@@H](O)[C@@H](O)[C@@H]([C@@H](O)CO)O4)O5)nn3)cc(c1OCCC)C2`: the result in assay [3] and in assay [8] was Active.
